Data from ChEMBL document CHEMBL4368903, “Identification of GSK3186899/DDD853651 as a Preclinical Development Candidate for the Treatment of Visceral Leishmaniasis” (J Med Chem, 2019).
≈ marks a conversion by molar mass, not a printed value.

Key:
Leishmania donovani [1] = assay: Antileishmanial activity against Leishmania donovani […] in human THP1 cells by intramacrophage assay; type: functional, organism-based; conditions: for EC50: Leishmania donovani, THP-1
[2] = Solubility of compound in fasted simulated intestinal fluid at 1 mg after 4 hrs by HPLC-UV analysis; type: physicochemical; conditions: for solubility at 4 h: fasted simulated intestinal fluid; for solubility: 4 h
Summary of the method: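 1 mg solid shaken in 1 mL FaSSIF (3 mM sodium taurocholate, 0.75 mM lecithin, phosphate buffer pH 6.5) at 900 rpm for 4 h at room temperature, then filtered. Supernatant quantified by HPLC-UV against single-point DMSO calibration. Range 1–1000 μg/mL.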

[3] = Kinetic aqueous solubility of the compound in phosphate buffer at pH 7.4 by CLND assay; type: physicochemical; conditions: for solubility kinetic: phosphate buffer, read-out: Kinetic_solubility; for Kinetic_solubility: buffer
Summary of the method: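 From 10 mM DMSO stock diluted 1:20 into pH 7.4 PBS, equilibrated 1 h at RT, filtered. Filtrate quantified by calibrated flow-injection CLND. Dynamic range 1–500 μM.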

[4] = Lipophilicity, log D of the compound at pH 7.4 assessed as chromatographic hydrophobicity index; type: physicochemical; conditions: buffer
Summary of the method: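 Reversed-phase C18 HPLC with fast acetonitrile gradient. CHI taken from gradient retention time via a calibration line of standards. ChromLogD = 0.0857 × CHI − 2.00.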

[5] = Mean AUClast in Sprague-Dawley rat at 300 mg/kg, po measured up to 24 hrs by UPLC-MS/MS analysis; type: ADME, organism-based; design: dose 300 mg/kg, time < 24 hr, route oral; conditions: in vivo
Summary of the method: (§1)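 Male Sprague–Dawley rats (n=3) given oral gavage as 1% methylcellulose suspension at 10, 100 or 300 mg/kg. Tail-vein blood at 0.25–24 h into K-EDTA, diluted in 0.1N Hepes and stored at −20 °C. Protein precipitation, then LC-MS/MS (range 2.90–2860 ng/mL). AUC0–t by linear up-log down trapezoidal rule.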

Leishmania donovani [6] = assay: Antileishmanial activity against Leishmania donovani LV9 amastigotes infected in BALB/c mouse assessed as suppression of parasite load within liver at 100 mg/kg, po administered bid for 5 days relative to control; type: functional
Summary of the method: (§2)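 Female BALB/c mice, 5 per group, infected i.v. with about 2×10^7 L. donovani LV9 amastigotes harvested from infected hamster spleen. Oral dosing starts day 7 post-infection, in 0.5% HPMC/0.4% Tween 80/0.5% benzyl alcohol, or 10% DMSO/60% PEG400/30% water for the 5-day 50 mg/kg regimen. Dosing solutions made fresh daily. Killed day 14 (5-day) or 19 (10-day). Liver smears give LDU (amastigotes/500 nucleated cells × organ weight). Mean LDU compared with vehicle control gives % suppression.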

[7] = Intrinsic clearance in human liver microsomes at 0.5 uM after 3 to 30 mins in presence of NADPH by UPLC-MS/MS analysis; type: ADME, Microsome
Summary of the method: (§3)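 0.5 μM compound with female CD1 mouse or human liver microsomes, started with excess NADPH in 50 mM potassium phosphate pH 7.4. Aliquots at 0, 3, 6, 9, 15 and 30 min quenched in acetonitrile with internal standard. UPLC-MS/MS; rate constant from exponential decay of compound/IS ratio. Verapamil as positive control.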

HepG2 = assay: Cytotoxicity against human HepG2 cells; type: cell-based
Leishmania donovani [8] = assay: Antileishmanial activity against Leishmania donovani LV9 amastigotes infected in BALB/c mouse assessed as suppression of parasite load within liver at 10 mg/kg, po administered bid for 10 days relative to control; type: functional; summary of the method: as §2
[9] = Intrinsic clearance in CD1 mouse liver microsomes at 0.5 uM after 3 to 30 mins in presence of NADPH by UPLC-MS/MS analysis; type: ADME, Microsome; summary of the method: as §3
Leishmania donovani [10] = assay: Antileishmanial activity against Leishmania donovani LV9 amastigotes infected in BALB/c mouse assessed as suppression of parasite load within liver at 25 mg/kg, po administered bid for 10 days relative to control; type: functional; summary of the method: as §2
[11] = Fraction unbound in human plasma at 10 ug/ml after 15 mins by UPLC-MS/MS analysis; type: ADME, cell-free
Leishmania donovani [12] = assay: Antileishmanial activity against Leishmania donovani LV9 amastigotes infected in BALB/c mouse assessed as suppression of parasite load within liver at 50 mg/kg, po administered bid for 10 days relative to control; type: functional; summary of the method: as §2
[13] = Mean AUClast in Sprague-Dawley rat at 100 mg/kg, po measured up to 24 hrs by UPLC-MS/MS analysis; type: ADME, organism-based; design: dose 100 mg/kg, time < 24 hr, route oral; conditions: in vivo; summary of the method: as §1
[14] = Mean AUClast in Sprague-Dawley rat at 10 mg/kg, po measured up to 24 hrs by UPLC-MS/MS analysis; type: ADME, organism-based; design: dose 10 mg/kg, time < 24 hr, route oral; conditions: in vivo; summary of the method: as §1
THP-1 = assay: Cytotoxicity against human THP1 cells; type: cell-based
[15] = Fraction unbound in CD1 mouse plasma at 10 ug/ml after 15 mins by UPLC-MS/MS analysis; type: ADME, cell-free
[16] = Dissociation constant, pKa of the compound by UV-spectroscopy; type: physicochemical
Summary of the method: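 Sirius T3 acid–base titration with UV read-out: 5 μL of 10 mM sample, absorbance over 54 pH values in about 5 min. Methanol cosolvent with Yasuda–Shedlovsky extrapolation used when precipitation occurred.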

Leishmania donovani [17] = assay: Antileishmanial activity against Leishmania donovani axenic amastigote; type: functional, organism-based
Leishmania donovani [18] = assay: Antileishmanial activity against Leishmania donovani LV9 amastigotes infected in BALB/c mouse assessed as suppression of parasite load within liver at 50 mg/kg, po administered bid for 5 days relative to control; type: functional; summary of the method: as §2
[19] = Volume of distribution at steady state in BALB/c mouse at 10 mg/kg, po measured up to 24 hrs by UPLC-MS/MS analysis; type: ADME, organism-based; conditions: in vivo
Summary of the method: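 Female Balb/c mice (n = 3) were dosed in 10% (v/v) DMSO, 60% PEG 400 and 30% deionized water. Compound in blood was quantified by UPLC-MS/MS, and parameters were derived from the mean blood concentration–time curve.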

[20] = Blood clearance in BALB/c mouse at 10 mg/kg, […] measured up to 24 hrs by UPLC-MS/MS analysis; type: ADME, organism-based; conditions: whole blood
[21] = Oral bioavailability in BALB/c mouse at 10 mg/kg measured up to 24 hrs by UPLC-MS/MS analysis; type: ADME, organism-based; conditions: in vivo
[22] = Permeability of the compound by artificial membrane permeability assay; type: ADME; conditions: PAMPA; read-out: permeability
[23] = Cmax in BALB/c mouse at 10 mg/kg, po measured up to 24 hrs by UPLC-MS/MS analysis; type: ADME, organism-based; design: dose 10 mg/kg, route oral; conditions: in vivo
Summary of the method: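 Single oral dose to female Balb/c mice (n=3) in 10% DMSO/60% PEG400/30% water. Blood sampled at 0.08–24 h and mixed with two volumes of water. Compound quantified by UPLC-MS/MS. Parameters taken from the mean blood concentration–time curve.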

[24] = AUClast in BALB/c mouse at 10 mg/kg, po measured up to 24 hrs by UPLC-MS/MS analysis; type: ADME, organism-based; design: time < 24 hr, dose 10 mg/kg, route oral; conditions: in vivo
Summary of the method: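 Female Balb/c mice (n=3) dosed orally in 10% (v/v) DMSO, 60% PEG 400, 30% deionized water. AUC0–last (to last measurement) derived from the mean blood concentration–time curve.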

## COc1nc(N[C@H]2CC[C@H](NS(=O)(=O)CCC(F)(F)F)CC2)nc2[nH]nc(N3CCOCC3)c12
Leishmania donovani [1]
  EC50: 1.26 µM
[2]
  solubility at 4 h: 53 µg/mL (≈ 104 µM)
[3]
  solubility kinetic: 311 µM (≈ 158 µg/mL)

## O=S(=O)(CCC(F)(F)F)N[C@H]1CC[C@H](Nc2ncc3c(C4CCOCC4)n[nH]c3n2)CC1
[4]
  chromatographic logD: 3.2
Leishmania donovani [1]
  EC50: 3.16 µM
[3]
  solubility kinetic: 35 µM (≈ 16.7 µg/mL)

## CC(C)CS(=O)(=O)N[C@H]1CC[C@H](Nc2ncc3c(N4CCOCC4)n[nH]c3n2)CC1
[5]
  AUC(0-t) at 24 h: 2380 ng·h/mL
Leishmania donovani [6]
  Activity: 94%
[7]
  CLH: 1.8 mL/min/g
HepG2
  EC50: > 100 µM
Leishmania donovani [8]
  Activity: 36%
[9]
  CLH: 0.9 mL/min/g
Leishmania donovani [10]
  Activity: 74%
Leishmania donovani [1]
  EC50: 0.501 µM
[2]
  solubility at 4 h: 9 µg/mL (≈ 20.6 µM)
[11]
  fraction unbound at 0.25 h, 10 ug/ml: 0.33
Leishmania donovani [12]
  Activity: 97%
[13]
  AUC(0-t) at 24 h: 2960 ng·h/mL
[3]
  solubility kinetic: 328 µM (≈ 144 µg/mL)
[14]
  AUC(0-t) at 24 h: 162 ng·h/mL
THP-1
  EC50: > 50.1 µM
[15]
  fraction unbound at 0.25 h, 10 ug/ml: 0.37

## COc1nc(N[C@H]2CC[C@H](NS(=O)(=O)CC3CCCO3)CC2)nc2[nH]nc(N3CCOCC3)c12 (stereo in doubt; 34)
Leishmania donovani [1]
  pEC50: 5.4
[2]
  solubility at 4 h: 283 µg/mL (≈ 571 µM)
[3]
  solubility kinetic: 412 µM (≈ 204 µg/mL)

## COc1nc(N[C@H]2CC[C@H](NS(=O)(=O)CC3CCCO3)CC2)nc2[nH]nc(N3CCOCC3)c12 (stereo in doubt; 35)
Leishmania donovani [1]
  EC50: 6.31 µM
[2]
  solubility: 208 µg/mL (≈ 420 µM)
[3]
  Kinetic_solubility: 421 µM

## O=S(=O)(CCC(F)(F)F)N[C@H]1CC[C@H](Nc2ncc3c(N4CCNCC4)n[nH]c3n2)CC1
[4]
  chromatographic logD: 1.6
Leishmania donovani [1]
  EC50: 31.6 µM
[3]
  solubility kinetic: 346 µM (≈ 165 µg/mL)

## C[C@@H]1CN(c2n[nH]c3nc(N[C@H]4CC[C@H](NS(=O)(=O)CCC(F)(F)F)CC4)ncc23)CCO1
Leishmania donovani [1]
  EC50: 5.01 µM
[2]
  solubility at 4 h: 23 µg/mL (≈ 46.8 µM)
[3]
  solubility kinetic: 52 µM (≈ 25.6 µg/mL)

## O=S(=O)(CCC(F)(F)F)N[C@H]1CC[C@H](Nc2ncc3c(N4CCCC4)n[nH]c3n2)CC1
[4]
  chromatographic logD: 4
Leishmania donovani [1]
  EC50: 2 µM
[3]
  solubility kinetic: 12 µM (≈ 5.54 µg/mL)

## O=S(=O)(CCC(F)(F)F)N[C@H]1CC[C@H](Nc2ncc3c(N4CCOCC4)n[nH]c3n2)CC1
[16]
  pKa: 3.7
[4]
  chromatographic logD: 3
Leishmania donovani [1]
  EC50: 3.16 µM
[2]
  solubility at 4 h: 7 µg/mL (≈ 14.7 µM)
[3]
  solubility kinetic: 259 µM (≈ 124 µg/mL)

## O=S(=O)(CCC(F)(F)F)N[C@H]1CC[C@H](Nc2ncc3c(N4CCCCC4)n[nH]c3n2)CC1
[4]
  chromatographic logD: 4.4
Leishmania donovani [1]
  EC50: 1.58 µM
[3]
  solubility kinetic: 46 µM (≈ 21.9 µg/mL)

## CC(C)CC(=O)c1sc(NC2CCCCC2)nc1N
Leishmania donovani [17]
  EC50: 50.1 µM

## CC(C)Cc1n[nH]c2nc(N[C@H]3CC[C@H](NC(=O)Cc4ccccc4)CC3)ncc12
[7]
  CLH: 1.9 mL/min/g
HepG2
  EC50: 50.1 µM
[9]
  CLH: 9.5 mL/min/g
Leishmania donovani [1]
  EC50: > 50.1 µM
THP-1
  EC50: > 50.1 µM

## O=S(=O)(CCC(F)(F)F)N[C@H]1CC[C@H](Nc2ncc3c(-c4cncnc4)n[nH]c3n2)CC1
[4]
  chromatographic logD: 3
Leishmania donovani [1]
  EC50: 6.31 µM
[3]
  solubility kinetic: 11 µM (≈ 5.18 µg/mL)

## CC1COCCN1c1n[nH]c2nc(N[C@H]3CC[C@H](NS(=O)(=O)CCC(F)(F)F)CC3)ncc12 (stereo in doubt; 36)
Leishmania donovani [1]
  pEC50: 5.6
[2]
  solubility at 4 h: 88 µg/mL (≈ 179 µM)
[3]
  solubility kinetic: ≥ 310 µM

## O=S(=O)(CCC(F)(F)F)N[C@H]1CC[C@H](Nc2ncc3c(-c4ccccn4)n[nH]c3n2)CC1
Leishmania donovani [18]
  Activity: 85%
[16]
  pKa: 3.2
[7]
  CLH: < 0.5 mL/min/g
HepG2
  EC50: > 100 µM
[19]
  Vdss: 0.9 L/kg
[9]
  CLH: 0.6 mL/min/g
[20]
  CL/F: 4 mL/min/kg
Leishmania donovani [1]
  EC50: 0.501 µM
[21]
  bioavailability: 44%
[22]
  Papp: 44 ×10⁻⁶ cm/s
[2]
  solubility at 4 h: < 1 µg/mL
[11]
  fraction unbound at 0.25 h, 10 ug/ml: 0.08
[3]
  solubility kinetic: 8 µM (≈ 3.76 µg/mL)
[23]
  Cmax: 1910 ng/mL
[24]
  AUC(0-t) at 24 h: 17400 ng·h/mL
THP-1
  EC50: 50.1 µM
[15]
  fraction unbound at 0.25 h, 10 ug/ml: 0.13

## CC1COCCN1c1n[nH]c2nc(N[C@H]3CC[C@H](NS(=O)(=O)CCC(F)(F)F)CC3)ncc12 (stereo in doubt; 37)
Leishmania donovani [1]
  EC50: 2 µM
[2]
  solubility: 118 µg/mL (≈ 240 µM)
[3]
  Kinetic_solubility: >= 292 uM
